Experimental data as given in publication PMC8908367 (ACS Omega, 2022).

Columns and labels:
[1] = system: trypanothione reductase; details: cited from earlier work
[2] = system: T. cruzi intracellular parasite; details: cited from earlier work
[3] = system: T. cruzi CA-I/72 amastigotes; type: cell-based, Trypanosoma cruzi
Procedure, shortened: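 Test compound in DMSO acoustically spotted into 384-well plates. C2C12 mouse […] (500/well) and CA-I/72 T. cruzi (7500/well; strain kept by weekly C2C12 coculture passage) added together, 72 h at 37 °C, 5% CO2. Fixed in 4% paraformaldehyde/PBS, DAPI 5 μg/mL 1 h, imaged at 10×. Automated host and parasite nuclei counts fitted to CC50 and EC50 curves; SI = CC50/EC50.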

[4] = Host cell toxicity in the high-content imaging assay; type: cell-based; details: mouse

Row | SMILES | inhibition of trypanothione reductase [1] | activity against the intracellular parasite in vitro [2] | SI (Selectivity Index = CC50/EC50) ([3]; CC50 C2C12 / EC50 T. cruzi CA-I/72) | EC50 ([3]; Trypanosoma cruzi, C2C12, 72 h, read-out: EC50, inhibition of T. cruzi amastigote replication) [µM] | CC50 at 72 h [4] [µM]
1 | C=C1C(=O)[C@H]2O[C@]23C[C@H]2CC(C)(C)[C@H](O)[C@H]2[C@]13C [hypnophilin] | potent inhibitor | showed activity | – | – | –
2 | O=C(Cn1ccnc1[N+](=O)[O-])NCc1ccccc1 [Benznidazole] | – | – | >22 | 2.2 ± 0.0013 | > 50
